The test system of this series is MS2 coat protein. The series is described as follows: apparent Kd, MS2 coat protein; higher = weaker binding; RNA-MaP array; FMN 200 µM where present. The method, boiled down:
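Green signal was scaled to red-channel RNA signal and control-cluster median Fmax, and the apparent Kd was taken as the median of filtered per-cluster binding-curve fits. The binding series used SNAP-549-labelled MS2 coat protein from 0.7 or 1.5 nM, doubling to 3 µM, on designs transcribed by stalled E. coli RNA polymerase on Illumina sequencing-chip clusters. Each series ran without and then with constant ligand in 100 mM Tris-HCl pH 7.5, 80 mM KCl, 4 mM MgCl2, BSA, DTT, yeast tRNA and Tween-20.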

Where [1] appears, read: designed as: OFF switch for flavin mononucleotide, no ligand.
[2] abbreviates: ligand present: flavin mononucleotide, designed as: OFF switch for flavin mononucleotide.
Where [3] appears, read: designed as: ON switch for flavin mononucleotide, no ligand.
Where [4] appears, read: ligand present: flavin mononucleotide, designed as: ON switch for flavin mononucleotide.

The term apparent Kd denotes a dissociation constant that holds for the conditions of the assay. In the case of “GCACGGUUGCUAGGAUAUCCUUGCGAUUAGCAAGGAGAAGGAGCACAUGAGGAUCACCCAUGUACCUCAAUAAUCCAUCCGUGC”, the “apparent Kd” value is, setting by setting: under setting [1], 14.8 nM; under setting [2], 14.2 nM. In the same order, the values of “ACAUGAGGAUCACCCAUGUUUUUCGGGUACUCUUUUUACAGCAAGGAUAUGCAUUAUUUUUUUACGCAGAAGGUGCUUUACGUC” are 114 nM and 196 nM. As for “UAUUUUAACUAAGGAUAUCUGUAUUAUGUUGAAACAUGAGGAUCACCCAUGUUCAUGAUAUUAUAGGAGAAGGUAGAUGAAUAA”, the “apparent Kd” value worked out at 6.75 nM under setting [3] and 6.01 nM under setting [4]. For “AGAAUGGGCGAGAAGGGAGUACAUGAGGAUCACCCAUGUGGUUGAUGGUGCUCAGGAUAUCGAAGGACCAGGGAGCGUCUCUGG”, the “apparent Kd” value is, setting by setting: under setting [1], 185 nM; under setting [2], 302 nM. In the same order, the values of “UGUGUGUGUGCAGGAUAUUUAAGAAGAACAUGAGGAUCACCCAUGUGAGGAUCACCCAUGUAAAAGGAGAAGGGCAGUGUGUGU” are 754 nM and 728 nM. Regarding “UAGUAUCAACGAGGAUAUAAUAUGUUCAAUUUUUUAUAUUGUUUACAUGAGGAUCACCCAUGUUAUUAGAAGGCGUAUGGGAUU”, the “apparent Kd” value under setting [3] is 61.8 nM and the “apparent Kd” value under setting [4] turned out to be 47.7 nM. Regarding “GGUGUGCAGCAGGAUAUCCAUCCGCGGUAUGGUGGAGAAGGGCUGACAUGAGGAUCACCCAUGUGCGUCCUAGG”, the “apparent Kd” value amounted to 40.3 nM under setting [1] and 133 nM under setting [2]. Turning to “GUAGCAUUGUGAGGAUAUCCAUAUCCGAAAGGGACAUGAGGAUCACCCAUGUCGCGAAAGCGGUGGGAGAAGGCACUAUGCUAC”, the “apparent Kd” value came out at 4.31 nM under setting [3] and 4.03 nM under setting [4]. With “CACUGCAAUGUAGGAUAUCGACUGGAAUACAGUCGAGAAGGACAUGAGGAUCACCCAUGUCAUCCUAAUAAUAAAUAAGCAGUG”, the “apparent Kd” value under setting [1] is 14.4 nM and the “apparent Kd” value under setting [2] worked out at 19.5 nM. “CCCUCACAUGAGGAUCACCCAUGUCAGGAUAUCUCACAUCGGCCUUAGGCCAAUGUCAAGAGAAGGGACGUAUC”: the “apparent Kd” value is, setting by setting: under setting [1], 22.3 nM; under setting [2], 33.9 nM. With “GGCGACCUAGGAUAUACAUGAGGAUCACCCAUGUUUAUCUAUUAGAUGAAGACGGGUUGUAGAAGGAGGAUAUU”, the “apparent Kd” value runs as follows: under setting [1], 15.5 nM; under setting [2], 18.2 nM. “GCGCCAUUGCAAGGAUAUCCUACAGAGGGUGCAGGAGAAGGUGCAUUGGUGAGACUAUAGGACAUGAGGAUCACCCAUGUACCU”: the “apparent Kd” value runs as follows: under setting [3], 14.8 nM; under setting [4], 17.9 nM.

With “AGAUGACAAGGAUAUACUCGGGAUGCUAGUCGCGAAGAAGCACAUGAGGAUCACCCAUGUAGAAGGUGUAAGAA”, the “apparent Kd” value amounted to 122 nM under setting [1] and 128 nM under setting [2]. The like results for “GGUUGUCAUAGUCAUCCUUUCCGUACAUGAGGAUCACCCAUGUAGGAUAUGCUACUCACAGUGUAGCAGAAGGGCGUGUGUCUU” were, in that order, 16.6 nM and 17.6 nM. The like results for “CCACUGUCAGGAUAUCGUGCAUAAGCGUUUACAUUUAUGUGCGAGAAGGGACAUGAGGAUCACCCAUGUAAACG” were, in that order, 417 nM and 653 nM. Regarding “CCCGUGUUAGGAUAUACGGCACACCUGCCAGCAGGUGUAUAGUAGAAGGAACAUGAGGAUCACCCAUGUAUAGC”, the “apparent Kd” value by setting is: under setting [1], 38.1 nM; under setting [2], 36 nM.

In the case of “AAGAAGUGAGGAUAUCGAAGACAGACGAAAAGUCUGUCAAACGAGAAGGCACAUGAGGAUCACCCAUGUAAGAA”, the “apparent Kd” value runs as follows: under setting [1], 25.9 nM; under setting [2], 35.2 nM. In the case of “AAUUAAGAUCUAGGAUAUCACGUCGAUUAGACGUGAGAAGGAGAUCAUAACAUGAGGAUCACCCAUGUAUUACAUGAAUUAAUU”, the “apparent Kd” value under setting [3] was found to be 28 nM and the “apparent Kd” value under setting [4] is 25.9 nM. The like results for “AAGAGACAUCAGAAGGGAGCCCGAAAGCGCAGCUCAGGAUAUGAGAUCUUAUGUAGUACGACAUGAGGAUCACCCAUGUCCGCG” were, in that order, 74.3 nM and 10.2 nM. For the sequence “CAUUAAUUCAUUAUAGUAAUUAUACAGGAUAUGUUACAUGAGGAUCACCCAUGUAUUCAUGGUAAACAGAAGGGUAAUACUAGA”, the “apparent Kd” value is, setting by setting: under setting [1], 12.3 nM; under setting [2], 22.4 nM. Consider “CCGGAAACGGGUAGCUCACAUGAGGAUCACCCAUGUGAAACACAGGAUAUGGAUCCUAAUUGGAUCCAGAAGGGUGUGAGCUAC”, for which the “apparent Kd” value is 58 nM under setting [3] and 20.3 nM under setting [4].

As for “GAUAGGACAGAGAAGGUACGUGCUAGAGAUACUAGCAAAAUUACCUCACAUGAGGAUCACCCAUGUAAGGAUAUCUGUCCUAUC”, the “apparent Kd” value came to 4.82 nM under setting [1] and 5.54 nM under setting [2]. For “UGUGCGUUGAUCUUCGAUCGGAGUACAUGAGGAUCACCCAUGUAGGAUAUUCAAAGACGCAGAUAGGAGAAGGACAUCGGAUUA”, the “apparent Kd” value under setting [1] came to 9.63 nM and the “apparent Kd” value under setting [2] was 8.83 nM.

Turning to “CUCAUGUAAGGAUAUCAGUAGUAAAAAAAUAAAAUUACUACUGAGAAGGUACAUGAGGAUCACCCAUGUAUCUU”, the “apparent Kd” value is, setting by setting: under setting [1], 84.8 nM; under setting [2], 72.5 nM. In the same order, the values of “CCAUGGCUGUAAGGAUAUGUCUGACAAAGUCAGACAGAAGGUACAUGAGGAUCACCCAUGUGAAGAAAACCACAUUUGCCAUGG” are 6.68 nM and 8.41 nM. “UGGUACAUCGGAGGAUAUCAUGUAGAGACAUGAGGAUCACCCAUGUCGAUGGAGACAUCGGAGAUUGAGAAGGCCGAUGUACCU”: the “apparent Kd” value runs as follows: under setting [3], 109 nM; under setting [4], 22.2 nM. “UGUCGGAGCAGAGGAUAUAUACAUGAGGAUCACCCAUGUAAAUGAAUGAGCUGGAAACAGCAAGUAUAGAAGGCUGCUCCGACA”: the “apparent Kd” value under setting [2] was determined as 16.5 nM. For the sequence “GUGUACAGAGGAUAUACUUAUGGAGUCACGAAAGUGGCUUCACAUGAGGAUCACCCAUGUAGAAGGCUGUACAC”, the “apparent Kd” value under setting [1] came to 28.1 nM and the “apparent Kd” value under setting [2] was 31.1 nM. In the same order, the values of “UUUUCGUGAGGAUAUCAGUAGUAAAUAAAUAAAAUUACUACUGAGAAGGCACAUGAGGAUCACCCAUGUUCCUU” are 12.7 nM and 22.9 nM. With “GCGUGUCAUGUAGGAUAUGACACAGGAAACUGGUCAGAAGGACAUGAGGAUCACCCAUGUAAAAUGUUCAAGAAUAACGCAUGC”, the “apparent Kd” value was 40.6 nM under setting [1] and 137 nM under setting [2]. “CGUAUGUCAGGAUAUGCGUAAACCGGUCAGGGCGAGCGGCAGCAGAAGGGACAUGAGGAUCACCCAUGUUCGGG”: the “apparent Kd” value under setting [1] turned out to be 46.7 nM and the “apparent Kd” value under setting [2] was found to be 46.6 nM. The like results for “UUUUAACAUGAGGAUCACCCAUGUGAGGAUAUCGAAAUUUAUAUUAAUAUUAUUAAUUCGAGAAGGCACAUUUU” were, in that order, 117 nM and 117 nM. As for “GGGCCACAUGAGGAUCACCCAUGUAAACCCGUGCUCAGGGCACAGGAUAUGGGCCUGGAUUAGGCCCAGAAGGGUGGUCUGGCC”, the “apparent Kd” value runs as follows: under setting [3], 29.4 nM; under setting [4], 10.6 nM.

For the sequence “UUGGACGUCGUAGGAUAUGCAGGAUAUUCCUACAUGAGGAUCACCCAUGUUGACAUGGAAGAAGGACAGAAGGACGAUGUCCAU”, the “apparent Kd” value under setting [3] was determined as 11 nM and the “apparent Kd” value under setting [4] was 5.38 nM. Turning to “UGGUACUAGGGAGGAUAUGGGAAGAUACAUGAGGAUCACCCAUGUUUAAGAAUGCCGAGAGGCAAUUAGAAGGCCCUAGUACCU”, the “apparent Kd” value runs as follows: under setting [3], 983 nM; under setting [4], 148 nM. In the same order, the values of “GCGGGACGUCGAGGAUAUGGGUGUGCGAGUCUUGGCACUGGACAUGAGGAUCACCCAUGUCGCUUCCAGAAGGCGACGUCCCUA” are 34.8 nM and 6.67 nM.

Take “UCGAUGCGAGGAUAUACAAGGGCAACUACUGCCGCUAUAUAACAUGAGGAUCACCCAUGUAGAAGGCGCAUAUA”: the “apparent Kd” value came out at 22.1 nM under setting [1] and 30.2 nM under setting [2]. Take “CAGUACUGAGGAUAUACAUGAGGAUCACCCAUGUGAAUAGCAUAGGAAACUAUGCUAUGUAGAAGGCAGUACUG”: the “apparent Kd” value came to 14.1 nM under setting [1] and 22.6 nM under setting [2].

As to “CGCCGCACCAGCCGGCGGCAGGGUCAGGAUAUACAUGAGGAUCACCCAUGUGAACGGUGCCCAAUGUAGAAGGGACGAAGAGAC”, the “apparent Kd” value under setting [1] came out at 20.5 nM and the “apparent Kd” value under setting [2] amounted to 32.6 nM. In the case of “GGUGAGUGAGGAUAUCCAGGUCCUGACAUGAGGAUCACCCAUGUAUACGUCACGUGCGGAGGAGAAGGCACAAUAA”, the “apparent Kd” value reads like this: under setting [1], 91.1 nM; under setting [2], 297 nM. As to “GUUACAUGAGGAUCACCCAUGUAUGUGUGGGAGUAAGUGUCUUAGGAUAUCUAUCAUUGAAUUUAAGAGAAGGAAGAUUGUUGU”, the “apparent Kd” value is 113 nM under setting [3] and 126 nM under setting [4]. With “GGAUAGGACAGAGGAUAUACAGAUAGGAUCUACUAUCAAACAGUCCUAACAUGAGGAUCACCCAUGUAGAAGGCUGUCCUAUCG”, the “apparent Kd” value by setting is: under setting [1], 21.7 nM; under setting [2], 80.3 nM.

For “GGAUGACAAAGUCAUCCCGCUUUGACAUGAGGAUCACCCAUGUAGGAUAUAUUAAUCAAAGAUUAAUAGAAGGACAUGUUUCUG”, the “apparent Kd” value is 72.4 nM under setting [1] and 174 nM under setting [2]. As to “ACGCAGCUGGGUAAGGAUAUCGGUGGUAAAACAUGAGGAUCACCCAUGUCCGAAGCUCGGACCUCCGAGAAGGUGCCCGGCUGCG”, the “apparent Kd” value reads like this: under setting [3], 8.17 nM; under setting [4], 8.14 nM. In the case of “AGUCGGCGAGGAUAUACAUGAGGAUCACCCAUGUGAUAUAGUGCACGCGUACGUGUACGUAGAAGGCGCUGACA”, the “apparent Kd” value came out at 13.3 nM under setting [1] and 40.1 nM under setting [2]. Consider “UCCUUGGUACAGAAGGACCGAGCUCCGUAGCAGGUAGGAUAUGUACAUGAGGAUCACCCAUGUCAGCGGUAAUUACCAGUAUUC”, for which the “apparent Kd” value is 40.2 nM under setting [1] and 29.1 nM under setting [2]. Regarding “GGAUAGGACAGAGGAUAUACGUGCUAGAGAUACUAGCAAAAUUUCCUAACAUGAGGAUCACCCAUGUAGAAGGCUGUCCUAUCG”, the “apparent Kd” value reads like this: under setting [1], 6.61 nM; under setting [2], 13.3 nM.

In the case of “GGACGUCAGAUUAACAUGAGGAUCACCCAUGUCUUUUGACAUGAGGAUAUGGUUGGUAAUUCCAACCAGAAGGCAUGGACGUCC”, the “apparent Kd” value is 1100 nM under setting [3] and 125 nM under setting [4].
